The source of these data is ChEMBL document CHEMBL4765490 (J Med Chem, 2021).

Broadly, the IC50 is the concentration that gives 50% inhibition. As usually defined, the inhibition is the drop in the measured response relative to a control, in per cent. A lower inhibition goes with a weak effect.

The nature of series [1]: Inhibition of PKA (unknown origin) incubated for 30 mins using REBtide substrate by ADP-Glo assay. Set-up: species or system Homo sapiens. The procedure, abridged: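 ADP-Glo reagent was added for 40 min, then detection reagent for 30 min, and luminescence was read. Three experiments in duplicate; curves fitted as for GRK.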
For orientation: In ADP-Glo the light output rises with the ADP produced.

Series [2] has as its target G protein-coupled receptor kinase 6 (Homo sapiens) (UniProt P43250). In words: Inhibition of GRK6 (unknown origin) at 1 uM relative to control.
In series [3] the target is T1, G protein-coupled receptor kinase 5 (Homo sapiens, UniProt P34947). Kind of series: Covalent inhibition of GRK5 (unknown origin) using porcine brain tubulin as substrate by [gamma32P]ATP based radiometric assay.
Target sequence in this assay (P34947 whole entry): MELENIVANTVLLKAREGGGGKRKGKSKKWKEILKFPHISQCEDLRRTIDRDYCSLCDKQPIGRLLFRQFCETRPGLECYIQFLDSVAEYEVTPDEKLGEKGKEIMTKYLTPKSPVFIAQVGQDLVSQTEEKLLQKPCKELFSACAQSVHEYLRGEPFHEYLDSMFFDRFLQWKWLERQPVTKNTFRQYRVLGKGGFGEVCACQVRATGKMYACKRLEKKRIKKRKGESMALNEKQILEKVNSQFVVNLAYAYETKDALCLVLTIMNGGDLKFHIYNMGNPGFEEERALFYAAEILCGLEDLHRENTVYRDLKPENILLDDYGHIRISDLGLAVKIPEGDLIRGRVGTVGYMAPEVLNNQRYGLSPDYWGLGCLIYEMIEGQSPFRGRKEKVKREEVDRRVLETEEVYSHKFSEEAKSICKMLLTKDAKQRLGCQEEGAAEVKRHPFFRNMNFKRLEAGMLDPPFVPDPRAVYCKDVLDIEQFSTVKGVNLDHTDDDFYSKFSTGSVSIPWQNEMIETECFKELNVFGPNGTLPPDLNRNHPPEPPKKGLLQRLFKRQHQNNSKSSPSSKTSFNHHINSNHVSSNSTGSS
The target in series [4] is T2, G protein-coupled receptor kinase 3 (Homo sapiens) (UniProt P35626).
T2 sequence (whole entry): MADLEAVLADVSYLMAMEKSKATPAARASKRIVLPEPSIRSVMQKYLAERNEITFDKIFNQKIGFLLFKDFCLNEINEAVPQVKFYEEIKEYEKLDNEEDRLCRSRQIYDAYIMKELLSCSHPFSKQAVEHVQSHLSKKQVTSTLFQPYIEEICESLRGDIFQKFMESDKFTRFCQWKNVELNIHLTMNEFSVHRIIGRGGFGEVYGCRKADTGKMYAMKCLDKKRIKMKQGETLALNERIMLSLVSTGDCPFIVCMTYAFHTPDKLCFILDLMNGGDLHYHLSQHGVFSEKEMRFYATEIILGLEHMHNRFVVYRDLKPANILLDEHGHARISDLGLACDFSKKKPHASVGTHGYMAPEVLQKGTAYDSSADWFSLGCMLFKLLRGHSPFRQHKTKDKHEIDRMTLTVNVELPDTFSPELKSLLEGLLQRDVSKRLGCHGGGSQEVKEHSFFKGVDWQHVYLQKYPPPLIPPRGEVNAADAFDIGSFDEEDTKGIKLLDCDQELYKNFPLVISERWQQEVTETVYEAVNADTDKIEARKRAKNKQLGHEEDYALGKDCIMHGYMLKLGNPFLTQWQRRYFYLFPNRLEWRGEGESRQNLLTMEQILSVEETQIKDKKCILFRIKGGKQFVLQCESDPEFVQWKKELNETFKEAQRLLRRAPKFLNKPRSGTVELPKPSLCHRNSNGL
In words: Inhibition of GRK3 (unknown origin) at 1 uM relative to control. As to conditions: time 3-5 min.

In series [5] the target is T1, G protein-coupled receptor kinase 5.
Target sequence in this assay (P34947 whole entry, looked up): as the sequence (P34947 whole entry) above
The target in series [6] is T3, Beta-adrenergic receptor kinase 1 (Bos taurus, UniProt P21146).
T3 sequence (P21146 whole entry): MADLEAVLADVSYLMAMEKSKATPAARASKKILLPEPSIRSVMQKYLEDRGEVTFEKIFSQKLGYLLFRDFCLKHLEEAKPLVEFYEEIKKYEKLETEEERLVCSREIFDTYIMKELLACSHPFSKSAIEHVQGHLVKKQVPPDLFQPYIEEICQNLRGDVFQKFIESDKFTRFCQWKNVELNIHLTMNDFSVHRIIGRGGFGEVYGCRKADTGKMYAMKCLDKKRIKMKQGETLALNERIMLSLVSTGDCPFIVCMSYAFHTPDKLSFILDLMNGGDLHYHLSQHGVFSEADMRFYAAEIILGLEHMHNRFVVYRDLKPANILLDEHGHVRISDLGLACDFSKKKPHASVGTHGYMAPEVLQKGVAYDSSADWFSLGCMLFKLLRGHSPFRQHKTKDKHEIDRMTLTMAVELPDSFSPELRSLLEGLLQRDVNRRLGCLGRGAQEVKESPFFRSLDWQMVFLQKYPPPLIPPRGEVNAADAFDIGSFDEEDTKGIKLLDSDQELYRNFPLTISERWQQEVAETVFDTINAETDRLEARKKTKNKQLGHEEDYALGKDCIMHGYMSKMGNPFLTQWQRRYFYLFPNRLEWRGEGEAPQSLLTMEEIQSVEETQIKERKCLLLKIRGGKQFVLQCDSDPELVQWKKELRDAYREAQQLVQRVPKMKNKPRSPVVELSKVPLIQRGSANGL
In words: Inhibition of bovine GRK2 using porcine brain tubulin as substrate incubated for 3 to 5 mins by [gamma32P]ATP based radiometric assay.

Series [7] is described as follows: Metabolic stability in human liver microsomes assessed as half life at 100 uM in presence of NADPH by LC-MS/MS analysis. It counts as ADME, Microsome. The procedure, abridged: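 Stock in DMSO (1 mM) was diluted to a 100 μM working solution in 0.1 M phosphate buffer with 3.3 mM MgCl2. Microsomes (20 mg/mL) were primed with NADPH at 37 °C for 3 min, then dosed with compound. Samples were taken at 0, 5, 10, 15, 30, 45 and 60 min and stopped with cold acetonitrile containing internal standard. Protein was spun out before analysis.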
On the technique in general: Liver microsomes are a subcellular fraction often used to study metabolism.

The target in series [8] is T1, G protein-coupled receptor kinase 5. Kind of series: Inhibition of human GRK5 using porcine brain tubulin as substrate incubated for 3 to 5 mins by [gamma32P]ATP based radiometric assay.
Target sequence in this assay (P34947 whole entry): as the sequence (P34947 whole entry) above
Series [9] can be described thus: Thermodynamic solubility of compound in phosphate buffer at 6 pH by shake flask method. The format is physicochemical. As to conditions: pH 6, read-out: Therm_solubility.

Sequence of G protein-coupled receptor kinase 6 (Homo sapiens) (P43250 whole entry, looked up): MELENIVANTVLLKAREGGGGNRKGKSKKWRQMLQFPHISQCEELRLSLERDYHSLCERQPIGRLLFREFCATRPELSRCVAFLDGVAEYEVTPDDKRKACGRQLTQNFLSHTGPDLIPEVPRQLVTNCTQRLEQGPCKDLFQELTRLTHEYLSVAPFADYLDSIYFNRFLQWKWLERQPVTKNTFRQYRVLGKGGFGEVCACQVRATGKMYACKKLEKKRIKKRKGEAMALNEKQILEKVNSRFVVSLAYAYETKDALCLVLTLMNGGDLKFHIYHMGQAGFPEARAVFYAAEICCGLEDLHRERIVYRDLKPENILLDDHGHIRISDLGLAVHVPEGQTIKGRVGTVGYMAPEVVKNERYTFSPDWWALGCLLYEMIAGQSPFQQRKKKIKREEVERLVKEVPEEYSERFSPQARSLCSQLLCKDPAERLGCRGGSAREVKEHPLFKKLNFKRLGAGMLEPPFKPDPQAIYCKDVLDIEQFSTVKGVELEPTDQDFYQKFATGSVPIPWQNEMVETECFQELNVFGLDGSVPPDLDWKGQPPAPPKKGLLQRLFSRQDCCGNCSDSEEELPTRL

`CC1=C(C(=O)Nc2ccc3[nH]ncc3c2)C(c2ccc(F)c(C(=O)NCc3ccccn3)c2)NC(=O)N1` (centres undefined) came in with an IC50 in [1] of more than 250 µM.

For the compound `C=CCNC(=O)c1c(C)[nH]c(/C=C2\C(=O)Nc3ccc(C(=O)N[C@H](C)c4ccccc4)cc32)c1C`, the IC50 in series [1] is more than 250 µM.

The compound `Cc1[nH]c(/C=C2\C(=O)Nc3ccc(C(=O)N[C@H](C)c4ccccc4)cc32)c(C)c1NC(=O)/C(C#N)=C/C(C)(C)C` showed an IC50 in series [1] of more than 250 µM.

Compound `Cc1[nH]c(/C=C2\C(=O)Nc3ccc(C(=O)N[C@H](C)c4ccccc4)cc32)c(C)c1NC(=O)C(O)CCl` (some centres undefined) displayed an IC50 in series [1] of more than 250 µM.

Compound `CCN(CC)CCNC(=O)c1c(C)[nH]c(/C=C2\C(=O)Nc3ccc(C(=O)N[C@H](C)c4ccccc4)cc32)c1C` gave an IC50 in series [1] of more than 250 µM.

On to `C#CCNC(=O)c1c(C)[nH]c(/C=C2\C(=O)Nc3ccc(C(=O)N[C@H](C)c4ccccc4)cc32)c1C`, for which the inhibition in [2] is 94%.

Compound `Cc1[nH]c(/C=C2\C(=O)Nc3ccc(C(=O)N[C@H](C)c4ccccc4)cc32)c(C)c1NC(=O)CBr` (mixture of isomers) returned a Ki in [3] of 0.11 µM. For the same compound, the inhibition worked out at 97% in series [2] and 21% in [4]. In addition, the Ratio IC50 in the series listed under Homo sapiens worked out at 5. The compound further gave a Kinact in [5] of more than 1 min⁻¹. This compound had an IC50 in series [1] of more than 250 µM.

For `C#CCCNC(=O)c1c(C)[nH]c(/C=C2\C(=O)Nc3ccc(C(=O)N[C@H](C)c4ccccc4)cc32)c1C` (mixture of isomers), the IC50 in [6] is 130 µM; in series [1], more than 250 µM.

Turning to `Cc1[nH]c(/C=C2\C(=O)Nc3ccc(C(=O)N[C@H](C)c4ccccc4)cc32)c(C)c1NC(=O)CCl` (mixture of isomers), in [7], the t1/2 was found to be 13.3 min. For the same compound, in series [1], the IC50 is more than 250 µM.

As for `C=CCCNC(=O)c1c(C)[nH]c(/C=C2\C(=O)Nc3ccc(C(=O)N[C@H](C)c4ccccc4)cc32)c1C` (mixture of isomers), in [8], the IC50 was found to be 1.94 µM.

On to `CCN(CC)CCNC(=O)c1c(C)[nH]c(/C=C2\C(=O)Nc3ccc(F)cc32)c1C` (mixture of isomers) [SUNITINIB], for which the solubility thermodynamic in series [9] was 350 µg/mL.

On to `Fc1ccc([C@@H]2CCNC[C@H]2COc2ccc3c(c2)OCO3)cc1` [PAROXETINE], for which half-maximal inhibition in [1] (IC50) was put at 850 µM.
